According to ChEMBL document CHEMBL1275442, “Pharmacokinetics and tissue distribution of anidulafungin in rats” (Antimicrob Agents Chemother, 2008):

Columns and labels:
Type in all cases: ADME, organism-based
Parameters in all cases: dose 5 mg/kg, route intravenous
Settings in all cases: in vivo
Liver = assay: Drug level in Long Evans rat liver assessed as low disposition of radioactivity per gram of tissue at 5 mg/kg, iv administered as single bolus dose measured 72 hrs postdose by autoradiography
Summary of the method: (§1)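 Male pigmented Long Evans (HsdBlu:LE) rats, 7.5 weeks old, 202 to 217 g, single iv [¹⁴C]anidulafungin; one rat per sampling time. Euthanized by isoflurane and cardiac-puncture exsanguination. Sagittal whole-body sections quantified by phosphorimaging autoradiography, single samples corrected for section thickness across multiple sections per tissue. Concentrations (μg eq/g drug-derived radioactivity) interpolated from least-squares standard curves per scan.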

[1] = Drug level in Long Evans rat eye assessed as radioactivity per gram of tissue at 5 mg/kg, iv administered as single bolus dose measured 12 hrs postdose by autoradiography; summary of the method: as §1
Cerebrospinal fluid = assay: Drug level in Long Evans rat cerebrospinal fluid assessed as radioactivity per gram of tissue at 5 mg/kg, iv administered as single bolus dose measured 24 hrs postdose by autoradiography; summary of the method: as §1

CCCCCOc1ccc(-c2ccc(-c3ccc([14C](=O)N[C@H]4C[C@@H](O)[C@@H](O)NC(=O)[C@@H]5[C@@H](O)[C@@H](C)CN5C(=O)[C@H]([C@@H](C)O)NC(=O)[C@H]([C@H](O)[C@@H](O)c5ccc(O)cc5)NC(=O)[C@@H]5C[C@@H](O)CN5C(=O)[C@H]([C@@H](C)O)NC4=O)cc3)cc2)cc1 [14C-ANIDULAFUNGIN]
Drug uptake (Liver): 7.22 ugequiv
Drug uptake [1]: 1.36 ugequiv
Drug uptake (Cerebrospinal fluid): 8.92 ugequiv
